Assay [1] concerns Betapolyomavirus macacae. The assay can be described thus: Induction of alkylation at Simian virus 40 150-bp DNA w794 at 10^-5 to 10^-7/M after 24 hrs by PAGE and autoradiography method. A digest of the protocol: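 w794 DNA incubated with agent at 23 °C for 24 h. Unbound agent was removed by EtOH precipitation, then the DNA was heated at 100 °C for 30 min to cleave strands at alkylated sites. Fragments were resolved by 8% denaturing PAGE against Sanger G, C, A and T sequencing lanes and untreated control DNA, and detected by autoradiography.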

For a further assay, the system named is L1210. The assay can be described thus: Cytotoxicity against mouse L1210 cells assessed as cell growth inhibition. The format is functional, cell-based.
For assay [2], the system named is Betapolyomavirus macacae. The experiment in a line: Induction of alkylation at Simian virus 40 150-bp DNA w794 after 24 hrs by PAGE and autoradiography method. The gist of the method: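 Labelled w794 DNA incubated with agent at 23 °C for 24 h. Unbound agent removed by EtOH precipitation, then thermolysis at 100 °C for 30 min to cleave strands at alkylation sites. Fragments resolved by 8% denaturing PAGE and read by autoradiography, alongside untreated control DNA and Sanger G, C, A, T sequencing lanes.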

Assay [3] is described as follows: Solvolysis reactivity of the compound in presence of Pb(acac)2 at 23 degC in MeoH solution by UV spectrophotometry.
Assay [4] is described as follows: Solvolysis reactivity of the compound in presence of Zn(acac)2 at 23 degC in MeoH solution by UV spectrophotometry.
The nature of assay [5]: Solvolysis reactivity of the compound in phosphate buffer assessed as half life at pH 3 upto 187 hrs by UV spectrophotometry. A digest of the protocol:
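UV spectra taken hourly for the first 8 h, then every 12 h, over 0–187 h until absorbance stopped changing. Rate constant and t1/2 derived from initial (A_i) and final (A_f) absorbance.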

Assay [6] can be described thus: Solvolysis reactivity of the compound in presence of Cu(acac)2 at 23 degC in MeoH solution by UV spectrophotometry.
A short description of assay [7]: Solvolysis reactivity of the compound in presence of Ni(acac)2 at 23 degC in MeoH solution by UV spectrophotometry.
Assay [8] can be described thus: Solvolysis reactivity of the compound in presence of Cd(acac)2 at 23 degC in MeoH solution by UV spectrophotometry.
The nature of assay [9]: Solvolysis reactivity of the compound in phosphate buffer at pH 7 upto 187 hrs by UV spectrophotometry.
A short description of assay [10]: Solvolysis reactivity of the compound in aqueous buffer assessed as solvolytic rate constant at pH 2 by UV spectrophotometry.
Assay [11] can be described thus: Solvolysis reactivity of the compound in aqueous buffer assessed as half life at pH 2 by UV spectrophotometry.

Activity calls are given as the source filed them. The calls are words filed in the database; no cut-off is given here.

Take `COC(=O)c1nc2c3c(cc(O)c2[nH]1)N(C(=O)c1cc2cc(OC)c(OC)c(OC)c2[nH]1)C[C@H]3CCl`: in the assay on Betapolyomavirus macacae [1], the result was Active.

Turning to `COC(=O)c1cc2c([nH]1)C(=O)C=C1N(C(=O)c3cc4cc(NC(=O)c5cc6ccccc6[nH]5)ccc4[nH]3)C[C@@H]3C[C@@]123`, the half-maximal inhibitory concentration (IC50) (as a rule, the concentration at which inhibition is half-maximal) with L1210 turned out to be 0.15 nM.

As for `COC(=O)c1nc2c([nH]1)C(=O)C=C1N(C(=O)c3cc4cc(OC)c(OC)c(OC)c4[nH]3)C[C@@H]3C[C@@]123`, in the assay on L1210, the IC50 is 2.2 nM.

Take `COC(=O)c1nc2c([nH]1)C(=O)C=C1N(C(=O)c3cc4cc(OC)c(OC)c(OC)c4[nH]3)C[C@H]3C[C@]123`: in the assay on Betapolyomavirus macacae [2], the result was inactive. The IC50 in the assay on L1210 was determined as 0.05 nM.

As to `COC(=O)c1nc2c([nH]1)C(=O)C=C1N(C(=O)c3cc4cc(NC(=O)c5cc6ccccc6[nH]5)ccc4[nH]3)C[C@@H]3C[C@@]123`, the half-maximal inhibitory concentration (IC50) in the assay on L1210 was 0.7 nM.

With `COC(=O)c1nc2c([nH]1)C(=O)C=C1N(C(=O)OC(C)(C)C)CC3CC123` (stereo unspecified), the Stability result in assay [3], in assay [4], in assay [6], in [7] and in assay [8] was “Stable” in each case. In addition, the T1/2 in assay [5] came out at 34.7 h.

As to `COC(=O)c1cc2c([nH]1)C(=O)C=C1N(C(=O)OC(C)(C)C)CC3CC123` (stereo unspecified), the Stability entry in assay [3], in assay [4], in assay [9], in assay [6], in [7] and in assay [8] was “Stable” throughout. In addition, in assay [5], the T1/2 was 177 h.

For the molecule `Cc1c[nH]c2c1[C@@]13C[C@@H]1CN(C(=O)OC(C)(C)C)C3=CC2=O`, the K in assay [10] amounted to 5.26 ×10⁻⁶ /s. Moreover, in [11], the T1/2 turned out to be 37 h.

Regarding `COC(=O)c1nc2c([nH]1)C(=O)C=C1N(C(=O)OC(C)(C)C)C[C@@H]3C[C@@]123`, the IC50 in the assay on L1210 was determined as 1100 nM.

With `COC(=O)c1cc2c([nH]1)C(=O)C=C1N(C(=O)c3cc4cc(OC)c(OC)c(OC)c4[nH]3)C[C@H]3C[C@]123`, in the assay on Betapolyomavirus macacae [2], the result was Active.

In the case of `COC(=O)c1cc2c([nH]1)C(=O)C=C1N(C(=O)c3cc4cc(NC(=O)c5cc6ccccc6[nH]5)ccc4[nH]3)C[C@H]3C[C@]123`, the 50% inhibitory concentration (IC50) with L1210 turned out to be 0.004 nM.

As for `COC(=O)c1nc2c([nH]1)C(=O)C=C1N(C(=O)c3cc4cc(NC(=O)c5cc6ccccc6[nH]5)ccc4[nH]3)C[C@H]3C[C@]123`, the IC50 in the assay with L1210 stood at 0.04 nM.

For the molecule `COC(=O)c1nc2c([nH]1)C(=O)C=C1N(C(=O)OC(C)(C)C)C[C@H]3C[C@]123`, the IC50 with L1210 amounted to 70 nM.

The values are drawn from ChEMBL document CHEMBL4477202, “Synthesis and evaluation of duocarmycin SA analogs incorporating the methyl 1,2,8,8a-tetrahydrocyclopropa[c]imidazolo[4,5-e]indol-4-one-6-carboxylate (CImI) alkylation subunit” (Bioorg Med Chem, 2016).
